# Results published in PubChem BioAssay AID1216 (Sanford-Burnham Center for Chemical Genomics, 2008).
# The campaign covered roughly 190,000 compounds. About 660 (0.35%) were called active.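 How the source made its calls: active means activation factor of 2 or more at 20 µM; inactive means the rest.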 The list comes from a sample in which actives are over-represented; it also holds similar structures and randomly drawn compounds.
# Target: Mannose-6-phosphate isomerase (Homo sapiens) (UniProt P34949)
# Test: MPI activation at elevated mannose 6-phosphate – biochemical, fluorescence intensity, near-saturating mannose 6-phosphate, primary screen (AID 1216)
# Settings: coupled PMI enzyme assay, resazurin fluorescence, 20 min; at 20 µM; stronger effect = higher value; 1 = untreated enzyme, 0 = substrate-free blank
# How it was run: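 assay system = human phosphomannose isomerase with PGI, G6PDH, diaphorase coupling enzymes | quantity = 15 ng/mL PMI | incubation = enzyme reaction with compound 20 min at room temperature | medium = HEPES pH 7.4 buffer with MgCl2 and Tween-20 | compound dosing = one concentration, 20 µM, in 1% DMSO | measured by = Diaphorase-driven resazurin-to-resorufin fluorescence, excitation 544, emission 590 nm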
# Mannose-6-phosphate isomerase (Homo sapiens), sequence (P34949 whole entry, looked up): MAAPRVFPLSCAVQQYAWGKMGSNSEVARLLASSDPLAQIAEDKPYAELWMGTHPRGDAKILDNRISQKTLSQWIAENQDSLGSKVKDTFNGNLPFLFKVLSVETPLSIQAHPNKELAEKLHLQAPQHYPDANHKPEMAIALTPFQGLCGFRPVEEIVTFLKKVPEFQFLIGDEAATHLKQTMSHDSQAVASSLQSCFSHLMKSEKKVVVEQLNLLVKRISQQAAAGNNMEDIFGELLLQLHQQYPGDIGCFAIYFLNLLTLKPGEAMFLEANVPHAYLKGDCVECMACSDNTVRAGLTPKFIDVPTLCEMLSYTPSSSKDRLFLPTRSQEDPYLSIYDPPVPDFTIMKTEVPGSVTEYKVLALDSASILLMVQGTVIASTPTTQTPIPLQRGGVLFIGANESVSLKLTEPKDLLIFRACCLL
row,SMILES,activation factor
1,CCOC(=O)C1=C(C)NC(SC)=NC1c1ccccc1 (stereo unspecified),2.7 (active)
2,CCN(CC)CC1(O)CCN(C(=O)c2ccc(Cl)c(Cl)c2)CC1,0.9 (inactive)
3,CCCCn1c(O)c(N=NC(=O)Cn2c(C(F)(F)F)nc3ccccc32)c2ccccc21,1 (inactive)
4,Cn1cnnc1Sc1ccc(S(C)(=O)=O)cc1[N+](=O)[O-],0.9 (inactive)
5,O=C(CCCn1c(=O)c2sccc2n(CC(=O)NCC2CCCO2)c1=O)NCc1ccco1 (stereo unspecified),0.9 (inactive)
6,Cc1ccc(N/C=C/C(=O)c2ccccc2)cc1C,1.1 (inactive)
7,O=C(/C=C/NCc1ccc(F)cc1)c1ccccc1,1 (inactive)
8,CCOC(=O)C1(O)CC(C)=NN1C(=O)c1cccc(Br)c1 (stereo unspecified),1.1 (inactive)
9,COc1ccc(C2CC(c3cccs3)=NN2c2nc(C)c(C(C)=O)s2)cc1OC (stereo unspecified),2 (active)
10,O=C(N/C(=C\c1ccc(F)cc1)C(=O)N1CCCCCC1)c1ccccc1,0.9 (inactive)
11,CC1CCN(C(=O)c2ccc(S(=O)(=O)Cc3cc(F)ccc3F)c([N+](=O)[O-])c2)CC1,0.8 (inactive)
12,COC(=O)C(NS(=O)(=O)c1ccc(F)cc1)c1ccccc1 (stereo unspecified),0.9 (inactive)
13,CCCCN=C1C([N+](=O)[O-])=CC=C2C1=NC1(CCCCC1)N2O,0.5 (inactive)
14,C/C=C/C=C/C(=O)OCC(=O)Nc1ccc(Cl)cc1,1 (inactive)
15,CCOC(=O)c1[nH]ncc1CN1CCCC(C(=O)c2ccc(OC)cc2C)C1 (stereo unspecified),1.1 (inactive)
16,C=CCn1c(C)cc(C2=NNC(=NCC)SC2)c1C,1.1 (inactive)
17,CC(C)(C)C(=O)c1cnc(Nc2ccccc2)s1,1 (inactive)
18,COc1ccc(C(=O)CSc2nc(C)cc(C)n2)cc1[N+](=O)[O-],0.9 (inactive)
19,COc1ccc(CNc2c(CO)cnc3c2cnn3C)cc1,1 (inactive)
20,COC(=O)Cc1cc(=O)n(-c2nc3ccccc3s2)[nH]1,2 (active)
21,Cc1ccc(N2C(=O)C3CC3C2=O)cc1 (stereo unspecified),1 (inactive)
22,CC(=O)Nc1sc2c(c1C(c1cccc(F)c1)N1CCN(CCO)CC1)CCCC2 (stereo unspecified),1.1 (inactive)

row,SMILES,activation factor
1,COc1ccc(NC(=O)C(C)SCc2ccccc2)cc1 (stereo unspecified),1 (inactive)
2,COCCn1c(C)cc(C2=NNC(=Nc3ccc(F)cc3)SC2)c1C,1.3 (inactive)
3,Cc1ccccc1N/N=C/c1ccc(N2CCOCC2)cc1,2.4 (active)
4,CCOC(=O)N1CCN(C(=O)Cn2cnc3ccccc3c2=O)CC1,1 (inactive)
5,O=S(=O)(Nc1cc(S(=O)(=O)N2CCOCC2)ccc1N1CCCC1)c1cccs1,1.1 (inactive)
6,CS/C(=C\[N+](=O)[O-])Nc1ccc(C)cc1,1 (inactive)
7,O=C(NNC1CC(=O)N(c2cccc(Cl)c2)C1=O)c1cccnc1 (stereo unspecified),1.2 (inactive)
8,Cc1ccc(NC(=O)N2CCSc3ccccc32)cc1,0.9 (inactive)
9,CCOC(=O)C1=C(C)NC(=O)NC1c1ccccc1 (stereo unspecified),1 (inactive)
10,COc1ccc(C2CC(c3cccs3)=NN2c2ccccc2)cc1 (stereo unspecified),1.2 (inactive)
11,COc1ccc(C2CC(c3cccs3)=NN2C(=O)CSc2nncs2)cc1OC (stereo unspecified),1 (inactive)
12,N=c1c2c3c(sc2ncn1N)CCCC3,0.9 (inactive)
13,O=C(CSc1nnc(-c2ccc([N+](=O)[O-])cc2)o1)Nc1ccccn1,1 (inactive)
14,Cc1ccc(NC(=O)NC(=O)N(C2CCCCC2)S(=O)(=O)c2ccccc2)cc1,0.9 (inactive)
15,CCc1cccc(CC)c1NC(=S)NCc1ccc2[nH]c(C)cc2c1,0.9 (inactive)
16,O=C(O)c1ccc(N/N=C/c2ccc3ncccc3c2)cc1,2.3 (active)
17,CCC(CC)C(=O)Nc1ccc(S(=O)(=O)Nc2nccs2)cc1,0.9 (inactive)
18,O=C(NN=C1CCC(=NNC(=O)c2cccnc2)CC1)c1cccnc1,2 (active)
19,COc1ccc2c(-c3ccccc3)cc(SCC(=O)N(C)C3CCS(=O)(=O)C3)nc2c1 (stereo unspecified),1.3 (inactive)
20,NC(=O)c1ccccc1N(Cc1ccccc1)S(=O)(=O)c1ccccc1,1 (inactive)
21,Cc1nn(-c2ccc([N+](=O)[O-])cc2)c(N)c1-c1ccccc1,1 (inactive)
22,CC(=O)c1cc(C#N)c(N2CC(C)OC(C)C2)nc1C (stereo unspecified),1 (inactive)

row,SMILES,activation factor
1,CN(C)CC(C)(C)CNC(=O)c1cc(Br)cc(Br)c1O,0.8 (inactive)
2,COc1ccc(-c2nn(-c3ccccc3)cc2CN2CCCO2)c(F)c1,1 (inactive)
3,Cc1ccc(-c2nc(C)sc2CC(=O)OCC(=O)Nc2c(F)cccc2F)cc1,0.9 (inactive)
4,Cc1ccc(NN=Nc2nc3c([nH]2)c(=O)n(C)c(=O)n3C)cc1,2 (active)
5,C=CCN(C(=O)c1cc(C)cc(C)c1)C1(C(=O)Nc2ccccc2)CCN(C(C)C)CC1,1 (inactive)
6,COc1ccccc1N(C)S(=O)(=O)c1ccc(Cl)c(C(=O)N2CCC(C(N)=O)CC2)c1,1.1 (inactive)
7,Cc1cc(C(=O)N/N=C/c2ccc(N3CCOCC3)cc2)c(C)o1,1.1 (inactive)
8,O=C(NCc1ccccc1Cl)C1CCC(CNc2c(N3CCCCC3)c(=O)c2=O)CC1 (stereo unspecified),1 (inactive)
9,Cc1cc(SCC(=O)NCCN2C(=O)CSC2=O)nc2ccccc12,1.2 (inactive)
10,O=C1CC(NNc2ccccc2)C(=O)N1c1cccc(Cl)c1 (stereo unspecified),2 (active)
11,CC1(C)OC(=O)C(=CSc2ccc(C(C)(C)C)cc2)C(=O)O1,1.1 (inactive)
12,O=c1[nH]cnc2c1c(-c1ccccc1)cn2-c1ccc(F)cc1,1 (inactive)
13,C=CCNC(=O)c1ccccc1NC(=O)c1ccc(Cl)c(S(=O)(=O)Nc2cccc(C)c2C)c1,1 (inactive)
14,CCc1cc2cc(OC)ccc2nc1SCC(=O)Nc1cc(OC)c(OC)cc1C(=O)O,0.8 (inactive)
15,CO/N=C/c1cn(-c2ccc(Cl)cc2)nn1,1 (inactive)
16,COc1ccc(-c2c3c(=O)n(C)c(=O)n(C)c3cn2NC(C)=O)cc1,2 (active)
17,COc1ccc(N2CCN(C(=O)CCSCc3ccccc3F)CC2)cc1,0.9 (inactive)
18,COc1cccc2cc(/C(C)=N/NC(=O)c3ccco3)oc12,1.1 (inactive)
19,c1ccc(Nc2n[nH]nc2-c2ccccc2)cc1,0.9 (inactive)
20,COCCCNC(=S)NC(=O)c1ccc([N+](=O)[O-])cc1,0.9 (inactive)
21,C=CCc1ccccc1OCC(=O)N/N=C/c1ccccc1OCC,0.9 (inactive)
22,COC(=O)C(=Nc1ccccc1)/C(C(=O)C(=O)N(C)c1ccccc1)=C(\O)c1ccc(Cl)cc1,0.8 (inactive)
